Measured values from different studies.
Protocols differ between the studies behind these lines.
Target: Rho-associated protein kinase 2 (ROCK2, Homo sapiens, UniProt O75116)

SMILES	assay	setting	remaining binding [%]
CNC(=O)Nc1ccc2c(c1)CC[C@@]21OC(=O)N(CC(=O)N(Cc2ccc(F)cc2)[C@@H](C)C(F)(F)F)C1=O	cell-free assay, competition with immobilised ligand	1 µM	96
O=C(NCCCN1CCOCC1)c1ccc(Nc2nccc(-c3cc4ccccc4s3)n2)cc1	binding, competition with immobilised ligand	1 µM	46
CCN1CCN(Cc2ccc(C(=O)Nc3ccc(C)c(Oc4ccc5c(c4)CC(=O)N5)c3)cc2C(F)(F)F)CC1	binding, competition with immobilised ligand	1 µM	74
Cc1cc(-n2nc(Cc3cc(F)cc(C(F)(F)F)c3)nc2C)ccc1C(N)=O	cell-free assay, competition with immobilised ligand	1 µM	96
O=C(NCCCN1CCOCC1)c1ccc(Nc2ncc(Cl)c(-c3ccc(Cl)s3)n2)cc1	binding, competition with immobilised ligand	1 µM	61
CN(C)c1nccc(-c2cnn3ncccc23)n1	binding	1 µM	84
CC1=C(C#N)C(c2ccc3c(c2)c(NC(=O)c2ccccc2C)nn3C)C(C#N)=C(C)N1	cell-free assay, competition with immobilised ligand	1 µM	93
COc1ncc2cc3ccccc3nc2c1C#N	cell-free assay, competition with immobilised ligand	5 µM	98
C[C@@H]1CN(c2ccc3ncc(-c4ccc5[nH]nc(C6CC6)c5c4)n3n2)C[C@H](C)O1	binding, competition with immobilised ligand	0.5 µM	21
Cc1nc(N2CC[C@@H](O)C2)ncc1-c1cc(C(F)(F)F)cc2[nH]ncc12	binding, competition with immobilised ligand	1 µM	77
CC1CCCN1c1nccc(-c2cnn3ncccc23)n1 (stereo not drawn)	binding	1 µM	100
Nc1ncc2c(n1)-c1c([nH]c3ccc(C#CC4CC4)cc13)CCCC2	binding, competition with immobilised ligand	1 µM	75
CN(C)c1nccc(-c2cnc3ncccn23)n1	binding	1 µM	100
CN(C)C(=O)Cn1cc(-c2nc(C3(c4ccc(-c5cnc(N)nc5)cc4)CC3)no2)cn1	cell-free assay, competition with immobilised ligand	1 µM	89
COc1ccnn2ncc(-c3ccnc(N(C)C)n3)c12	binding	1 µM	100
O=C(c1ccc(Nc2ncc(Cl)c(-c3cc4ccccc4s3)n2)cc1)N1CCC(N2CCCC2)CC1	binding, competition with immobilised ligand	1 µM	7.2
c1cncc(-c2cccc(Nc3nccc(NC4CCCCC4)n3)c2)c1	binding, competition with immobilised ligand	10 µM	25
C[C@@H](c1ccc(-n2cnc3c(N)ncnc32)cc1)N1CCc2nn(C)c(Cc3ccccc3)c2C1=O	binding, competition with immobilised ligand	0.1 µM	77
Cc1cnn2ncc(-c3ccnc(N(C)C)n3)c2c1	binding	1 µM	95
C[C@@H](c1cccc(C#N)c1)n1cc(Cl)cc(C(N)=O)c1=N	cell-free assay, competition with immobilised ligand	1 µM	90
COc1cnc(Nc2cccc(S(N)(=O)=O)c2)nc1N1CCN(c2ccccc2)C(=O)C1	binding, competition with immobilised ligand	1 µM	78
N[C@@H]1CCN(c2nccc(-c3cnn4ncccc34)n2)C1	binding	1 µM	100
O=C(N[C@H]1CCCCC/C=C\C2C[C@@]2(C(=O)O)NC(=O)[C@@H]2C[C@@H](Oc3ccncc3)CN2C1=O)OC1CCCC1 (stereo partly drawn)	binding, competition with immobilised ligand	1 µM	100
O=C(NCC1CCOCC1)c1n[nH]cc1NC(=O)c1c(F)cccc1F	binding, competition with immobilised ligand	1 µM	64
